INS-1E ATP HTS: protection of INS-1E cells from cytokine death, primary screen, ATP luminescence, single point; INS-1E cytokine-induced death, 48 h; normalised: neutral wells 0, positive control 100; protection from cytokine-induced ATP loss, % at 10 µM; 0.1% of 20,000 active;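 active means mean replicate protection from cytokine-induced ATP loss at least 50% and at least 75% of replicates each reaching 50%; inconclusive means meets only one of the two criteria, mean or replicate share; inactive means fails both the mean and replicate share criteria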
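Assay system: INS-1E rat insulinoma cells. Amount: 8000 cells per well. Medium: phenol-red-free RPMI with 5% fetal bovine serum. Reagent: IL-1β, TNF-α and IFN-γ cytokine mix. Doses: one compound concentration, pin transfer. Schedule: 48 h co-treatment, 10 min post-lysis read. Detection: CellTiter-Glo luminescence measuring cellular ATP.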
T cruzi HTS: inhibitors of intracellular Trypanosoma cruzi, primary screen, cell-based, plate reader, single point, set 2; intracellular Trypanosoma cruzi in host cells; activity score (inhibition), % at 5.01 µM; 4.9% of 22,000 active; in the data active means activity score above about 55%; inconclusive means no clear call, values can overlap the other calls;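 further: parasites and compound incubated about four days before reading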
A1 apoptosis 2: A1 inhibitors via caspase activation, primary screen, cell-based, luminescence, HTS, two replicates; MEF A1-2A-BIM cells, caspase-Glo luminescence, 3 h; percent of clofoctol response, DMSO zero; caspase activation, % (no concentration beside the values); 24,000 tested, under 10 active; in the data active means caspase activation above about 5.9%; inconclusive means no clear call, values can overlap the other calls; inactive means below about 2.2%
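Material: A1-2A-BIM-expressing MEF cells. Buffer or medium: RPMI-1640 plus 10% FBS. Incubation: cells settled overnight, compound exposure 3 h at 37 °C, 5% CO2. Signal: Caspase-Glo 3/7 luminescence, 1 h at room temperature.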
Each line names hits and unclear results; the compound was inactive in the other large screens. Shown is part of a subset that was picked to be rich in hits.

C[C@H]1CN([C@@H](C)CO)C(=O)c2cccc(N(C)C)c2O[C@@H]1CN(C)Cc1ccc(-c2ccccc2)cc1	none (no result: INS-1E ATP HTS, T cruzi HTS)
C[C@@H]1CN([C@H](C)CO)C(=O)CCCn2cc(nn2)CO[C@@H]1CN(C)C(=O)Nc1ccc(C(C)(C)C)cc1	none (no result: INS-1E ATP HTS)
C[C@@H]1CN([C@H](C)CO)C(=O)c2cc(NC(=O)C3CC3)ccc2O[C@H]1CN(C)S(=O)(=O)c1cccs1	none
C[C@H]1CN([C@@H](C)CO)C(=O)c2cc(NS(=O)(=O)c3ccccc3)ccc2O[C@@H]1CN(C)Cc1ccc(-c2ccccc2)cc1	T cruzi HTS 67
C[C@H]1CN([C@@H](C)CO)C(=O)Cc2cc(NC(=O)Nc3ccc4c(c3)OCO4)ccc2O[C@@H]1CN(C)Cc1ccccc1	none (no result: A1 apoptosis 2)
Cc1cccc(CN(C)C[C@@H]2Oc3ncc(-c4ccccc4)cc3C(=O)N([C@H](C)CO)C[C@@H]2C)c1	none (no result: INS-1E ATP HTS)
C[C@H](CO)N1C[C@H](C)[C@@H](CN(C)Cc2ccc(C(=O)O)cc2)OCCCC[C@H](C)Oc2ccc(NC(=O)NC3CCCCC3)cc2C1=O	none (no result: INS-1E ATP HTS, T cruzi HTS)
Cc1noc(C)c1NC(=O)N(C)C[C@H]1OCCCC[C@H](C)Oc2ccc(NC(=O)NC(C)C)cc2C(=O)N([C@@H](C)CO)C[C@H]1C	none (no result: INS-1E ATP HTS, T cruzi HTS)
COc1ccc(S(=O)(=O)Nc2ccc3c(c2)CC(=O)N([C@@H](C)CO)C[C@@H](C)[C@@H](CN(C)S(=O)(=O)c2c(C)noc2C)O3)cc1	none (no result: A1 apoptosis 2)
C[C@H](CO)N1C[C@H](C)[C@H](CN(C)Cc2ccc(-c3ccccc3)cc2)Oc2ccc(NC(=O)CCCCCC(=O)Nc3ccccc3N)cc2CC1=O	T cruzi HTS 73 (no result: A1 apoptosis 2)
C[C@H]1CN([C@@H](C)CO)C(=O)Cc2cc(NC(=O)Nc3ccc(C(F)(F)F)cc3)ccc2O[C@H]1CN(C)S(=O)(=O)c1ccc(F)cc1	none
C[C@H]1CN([C@@H](C)CO)C(=O)Cc2cc(NS(=O)(=O)c3ccccc3)ccc2O[C@@H]1CN(C)Cc1ccc(C(F)(F)F)cc1	T cruzi HTS 67 (no result: A1 apoptosis 2)
C[C@H](CO)N1C[C@H](C)[C@@H](CN(C)Cc2ccccc2)Oc2ccc(NC(=O)Nc3ccc(C(F)(F)F)cc3)cc2CC1=O	none (no result: INS-1E ATP HTS, T cruzi HTS)
C[C@@H]1CN([C@@H](C)CO)C(=O)c2cccc(NC(=O)c3nc4ccccc4s3)c2O[C@H]1CN(C)CC1CCCCC1	none
O=C(O)CCCCCCC(=O)N/N=C/c1ccc(N(c2ccccc2)c2ccccc2)cc1	none (no result: INS-1E ATP HTS, T cruzi HTS)
Cc1noc(C)c1NC(=O)Nc1ccc2c(c1)C(=O)N([C@@H](C)CO)C[C@H](C)[C@H](CN(C)C)O2	none (no result: INS-1E ATP HTS)
C[C@@H]1CN([C@H](C)CO)C(=O)c2cccc(NS(=O)(=O)c3ccc(F)cc3)c2O[C@@H]1CN(C)Cc1ccc(C(=O)Nc2ccccc2N)cc1	T cruzi HTS 60
COc1ccc(CN(C)C[C@H]2OCCCC[C@@H](C)Oc3ccc(NC(=O)NC4CCCCC4)cc3C(=O)N([C@@H](C)CO)C[C@@H]2C)cc1	none (no result: INS-1E ATP HTS, T cruzi HTS)
O=S(=O)(NC1CCN(Cc2ccc(OCCO)cc2)CC1)c1ccc(-c2ccccc2)cc1	none (no result: INS-1E ATP HTS, T cruzi HTS)
C[C@@H]1CN([C@H](C)CO)C(=O)Cc2cc(NC(=O)Nc3ccc(C(F)(F)F)cc3)ccc2O[C@H]1CN(C)CC1CCCCC1	T cruzi HTS 83 (no result: A1 apoptosis 2)
Cc1ccc(S(=O)(=O)N(C)C[C@H]2Oc3ccc(NS(=O)(=O)c4cn(C)cn4)cc3CC(=O)N([C@@H](C)CO)C[C@@H]2C)cc1	none
CC(C)NC(=O)Nc1ccc2c(c1)CC(=O)N([C@@H](C)CO)C[C@@H](C)[C@@H](CN(C)Cc1ccc(C(=O)Nc3ccccc3N)cc1)O2	none (no result: A1 apoptosis 2)
Cc1noc(C)c1S(=O)(=O)Nc1ccc2c(c1)C(=O)N([C@H](C)CO)C[C@H](C)[C@H](CN(C)Cc1ccc3c(c1)OCO3)O2	T cruzi HTS 58 (no result: A1 apoptosis 2)
C[C@H](CO)N1C[C@H](C)[C@H](CN(C)Cc2ccc3c(c2)OCO3)Oc2ncc(-c3cc4ccccc4o3)cc2C1=O	T cruzi HTS 78 (no result: INS-1E ATP HTS)
C[C@H](CO)N1C[C@H](C)[C@H](CN(C)S(=O)(=O)c2cccs2)Oc2ncc(C#Cc3ccc(C(F)(F)F)cc3)cc2C1=O	T cruzi HTS 87

Bioassay records (PubChem BioAssay)
